Assay results from the array DNA melting data of Ke et al. (doi:10.1101/2024.01.08.574731).

Legend:
[1] = melting temperature; fluorescence melt of hairpins on a sequencing array, two-state fit, raised by 9.35 °C to match UV melts; conditions: sodium 0.088 M
How it was run: (§1)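 Folding enthalpy and melting temperature come from bootstrapped two-state fits to Cy3 fluorescence of library hairpins carrying annealed Cy3 and quencher oligos on a sequenced MiSeq flow cell. Imaging was done in 50 mM Na-HEPES pH 8.0, 25 mM NaCl, stepping by 2.5 °C up to 60 °C, and signals were normalised to pre-quench Cy3 and to control constructs. Results of four replicates were combined by inverse variance, and fitted temperatures were raised by 9.35 °C to match UV melts.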

[2] = folding enthalpy; higher = less favourable; fluorescence melt of hairpins on a sequencing array, two-state fit; conditions: sodium 0.088 M
How it was run: as §1

| Sequence | Tm [1] [°C] | folding enthalpy [2] [kcal/mol] |
| --- | --- | --- |
| GGGCTAGGAAACTAGCTC (.(((((....))))).) | 50.9 | -28.9 |
| GCATTTCCGAAAGGATGC (((..(((....)))))) | 38.4 | -21.6 |
| GTGATCGAAAGATGCCAC ((((((....)))..))) | 24.4 | -11.5 |
| GCGACGGCGAAAGCCCGC (((..(((....)))))) | 58.1 | -16.6 |
| GGAGTCGAAAGACCTTCC ((((((....)))..))) | 40.6 | -22.5 |
| GCCATCGAAAGATGGGGC ((((((....)))..))) | 54.4 | -12.8 |
| GGGATGGCGAAAGCCCCC (((..(((....)))))) | 47.3 | -15.7 |
| GCGCACCGAAAGGTACGC (((.(((....))).))) | 64.3 | -42.3 |
| GCCATGCGAAAGCTTCGC ((.(.((....)).).)) | 47.3 | -8.18 |
| CGAATCGGAAACGACTCG (((.(((....))).))) | 42.1 | -36.2 |
| GCCTAGCGAAAGCTATGC ((.((((....)))).)) | 46.2 | -23.6 |
| CGCTTGCGGAAACGCGCG (((..(((....)))))) | 51.3 | -10.8 |
| CGGACGGAAACGTGGCCG ((((((....)))..))) | 44.1 | -25.7 |
| GCCGACGGAAACGCCAGC ((.(.((....)).).)) | 33.8 | -13.3 |
| GGTCACGGAAACGTAACC (((.(((....))).))) | 42.1 | -31.5 |
| GATCCAAAGTGGATC ((((((...)))))) | 48.8 | -30.9 |
| GATCGGACGCCGATC ((((((...)))))) | 53.6 | -37.4 |
| GCCGCGCGAAAGCGACGC ((..(((....)))..)) | 55.1 | -11.9 |
| GCGTCCGAAAGGATCGC ((((((....))).))) | 59.5 | -37.8 |
| GCCCTACGAAAGTAAGGC (((.(((....))).))) | 47.4 | -31.3 |
| GCGACGCGAAAGCAGCGC (((..((....))..))) | 65.7 | -30.3 |
| CGTCGGAAACGACG (((((....))))) | 69.2 | -27.6 |
| GAAGTCGGAAACGACCTC ((.((((....)))).)) | 37.2 | -13.6 |

| Sequence | Tm [1] [°C] | folding enthalpy [2] [kcal/mol] |
| --- | --- | --- |
| GGGAACGAAAGTTTACCC ((((((....)))..))) | 34.1 | -21.1 |
| GCGAAGGATCGC ((((....)))) | 59.7 | -9.71 |
| GAGTCGGGAAACCGGTTC ((..(((....)))..)) | 32.8 | -15.6 |
| GATCCGAGTACGGATC ((((((....)))))) | 58.6 | -40.8 |
| GTTTCTGGAAACAGAAAC (((((((....))))))) | 55.1 | -43.3 |
| GATCGCACACGCGATC ((((((....)))))) | 68.2 | -38 |
| GATTAGGAAACTAATC ((((((....)))))) | 43.9 | -30.5 |
| GGCCTCACGAAAGTGGCC (((..(((....)))))) | 53.7 | -21.9 |
| GATCGAGTTGTCGATC ((((((....)))))) | 52.8 | -39.4 |
| GCGTGTTACGC ((((...)))) | 61.6 | -24 |
| GCGACTGGAAACAACCGC (((..((....))..))) | 29.2 | -18.1 |
| GATCGTAACTACGATC ((((((....)))))) | 56 | -41.6 |
| GAGTACGAAAGTACCCTC ((((((....)))..))) | 38.6 | -13.2 |
| GGCGCAGGAAACTGCACC ((.((((....)))).)) | 54.4 | -29.9 |
| GGCACAGGAAACTACGCC (((..((....))..))) | 39.8 | -29.9 |
| GCGCAGCGAAAGCCACGC (((..((....))..))) | 42.4 | -9.86 |
| GCATGGCGAAAGCCGAGC ((..(((....)))..)) | 55.7 | -17.1 |
| GATGGCGGAAACACCATC (((((.(....).))))) | 47.2 | -34.3 |
| GCCGGGCGAAAGCCCAGC ((.((((....)))).)) | 64.8 | -15.8 |
| GGCGGACGAAAGTCGCC (((.(((....)))))) | 68.5 | -28.2 |
| GGCCGCGAAAGCGGGGCC ((((((....)))..))) | 63.6 | -12.7 |
| GCAGTACCGAAAGGTTGC (((..(((....)))))) | 43.3 | -20.4 |
| GATGCAGGAAACTGTATC (((.(((....))).))) | 44.9 | -33.5 |

| Sequence | Tm [1] [°C] | folding enthalpy [2] [kcal/mol] |
| --- | --- | --- |
| GGGTTAGGAAACTAACCC (((((((....))))))) | 61.3 | -47.6 |
| GAGTGCGAAAGCATGCTC ((((((....)))..))) | 43.4 | -15 |
| GTCCACGAAAGTGATGAC ((((((....)))..))) | 39.4 | -14.8 |
| GCTGGGGGAAACCCTGGC ((..(((....)))..)) | 49.1 | -23.4 |
| GATCTGTACCCAGATC ((((((....)))))) | 47.5 | -36.4 |
| CAAATGAAAATTTG (((((....))))) | 32.8 | -12.8 |
| CGGCATCGGAAACGACCG (((..(((....)))))) | 34.4 | -16.6 |
| GCGAGCCTCGC ((((...)))) | 49.7 | -21.9 |
| GATCAAGTCGTTGATC ((((((....)))))) | 48 | -39.2 |
| GCTGGCGGAAACACCAGC (((((.(....).))))) | 53.5 | -40.8 |
| GCTGTCCGAAAGGAAGC (((.(((....)))))) | 49.1 | -23.9 |
| GGCTCTCGAAAGAGCGCC (((.(((....))).))) | 56.4 | -34.6 |
| GTGTACGAAAGTAATCAC ((((((....)))..))) | 30.2 | -18.3 |
| GATCAACTCTTTGATC ((((((....)))))) | 45.1 | -37.5 |
| GATCGACCTTCGATC ((((((...)))))) | 51 | -35.6 |
| GTGGTCGAAAGACACAC ((((((....))).))) | 50.3 | -26.6 |
| GTATCTGGAAACAGATGC (.(((((....))))).) | 46.9 | -21.2 |
| GGATCTGGAAACGGATCC (((((.(....).))))) | 51.6 | -38.4 |
| GGGCGGACGAAAGTCCCC (((..(((....)))))) | 50.6 | -13.8 |
| GGGCACGAAAGTGACCC ((((((....))).))) | 66.8 | -13.2 |
| GAGCTCGGAAACGGGCTC ((((.((....)).)))) | 60.7 | -44.2 |
| GCCAGCGAAAGCTTTGGC ((((((....)))..))) | 51.4 | -23.8 |
| GAGACTGGAAACAGTCTC (((((((....))))))) | 64.8 | -40.3 |

| Sequence | Tm [1] [°C] | folding enthalpy [2] [kcal/mol] |
| --- | --- | --- |
| CGACCGGAAACGGTTCG ((((((....))).))) | 49.2 | -20.1 |
| GCTAAGCGAAAGCGTTGC ((.(.((....)).).)) | 53.4 | -20 |
| GGTTGCGAAAGCACGACC ((((((....)))..))) | 40.6 | -15.8 |
| GACGTTGGAAACGACGTC (((((.(....).))))) | 55.8 | -35.1 |
| CGCGCGGAAACGCTCGCG ((((((....)))..))) | 52.5 | -23.4 |
| GTACCCGAAAGGGCGTAC ((((((....)))..))) | 34.2 | -14.3 |
| TCCTTGAAAAAGGA (((((....))))) | 35.1 | -11.1 |
| GATCAGGGAAACCTGGTC ((.((((....)))).)) | 47.4 | -29.2 |
| GATCTACTCCTAGATC ((((((....)))))) | 39.5 | -33 |
| GATCCTTTATAGGATC ((((((....)))))) | 53.4 | -40.2 |
| GGAATGCGAAAGCAGTCC (((.(((....))).))) | 61.2 | -36.6 |
| GCCGACTCGAAAGAGGGC (((..(((....)))))) | 47.1 | -23.1 |
| CGTGCGGAAACGCTACG ((((((....))).))) | 50.6 | -27.6 |
| GCACGGGGAAACCCGCGC ((.((((....)))).)) | 58.4 | -36.1 |
| GGGGATCGAAAGATGCCC (((.(((....))).))) | 59.4 | -48.8 |
| GGCCCAGGAAACCGGGCC (((((.(....).))))) | 63.5 | -42.2 |
| GCGATAGGAAACTACCGC (((.(((....))).))) | 44.7 | -28.5 |
| GATCCGCCCTCGGATC ((((((....)))))) | 57.1 | -40.6 |
| GTATATCGAAAGATTAC (((.(((....)))))) | 31 | -14.6 |
| GCAAGGCGAAAGCTATGC (((..((....))..))) | 42.4 | -20.8 |
| GCCGAGCGAAAGCAGGGC (((..((....))..))) | 57.2 | -26.3 |
| GTGAAAACGAAAGTTCAC (((..(((....)))))) | 38.4 | -21.7 |
| GCCCGTCGAAAGACGGC (((.(((....)))))) | 63.6 | -10.7 |
